The values that follow come from ChEMBL document CHEMBL1154722, “Syntheses and evaluation of the antioxidant activity of acitretin analogs with amide bond(s) in the polyene spacer” (Eur J Med Chem, 2010).

Calls of active or inactive are those of the source. No cut-off for these calls is given here.

The nature of test [1]: Antioxidant activity assessed as inhibition of AAPH-induced lipid peroxidation at 100 uM. Format: functional. The method, boiled down:
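Run at 37 °C in 0.05 M phosphate buffer pH 7.4 with 10 μL of 16 mM sodium linoleate (stock), compound in DMSO (10 μL). Oxidation started in air by 50 μL of 40 mM AAPH (stock). Conjugated diene formation followed as rising absorbance at 234 nm. Controls carried the same DMSO level. At least triplicate.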

In test [2] the test system is Radical scavenging activity. Nature of the test: Antioxidant activity assessed as DPPH radical scavenging activity at 100 uM after 20 mins by spectrophotometry. Format: functional. Summed up: (§1)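 DPPH at 0.05 mM in absolute ethanol mixed with an equal volume of compound in DMSO. Mixture shaken and left 20 or 60 min. Absorbance read at 517 nm to give percent activity. Three replicates averaged.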
On the technique in general: The DPPH test is a chemical assay of radical scavenging.

Test [3] relates to Glycine max. Put plainly: Inhibition of soybean lipoxygenase assessed as conversion of sodium linoleate to 13-hydroperoxylinoleate at 100 uM. The method, boiled down:
(§2)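 Soybean lipoxygenase solution (1/9×10^-4 w/v in saline) incubated at room temperature with sodium linoleate and compound in DMSO. Conversion to 13-hydroperoxylinoleate recorded at 234 nm and compared with a standard inhibitor. At least triplicate.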

Test [4] deals with Radical scavenging activity. Nature of the test: Antioxidant activity assessed as DPPH radical scavenging activity at 100 uM after 60 mins by spectrophotometry. In kind it is functional. Summed up:
as §1

A short description of test [5]: Inhibition of soybean lipoxygenase assessed as conversion of sodium linoleate to 13-hydroperoxylinoleate. Also on record: species or system Glycine max. The method, boiled down:
as §2

For the next test, the system named is Rattus norvegicus. Nature of the test: Antiinflammatory activity in Fisher 344 rat assessed as inhibition of carrageenan-induced paw edema at 0.01 mmol/Kg, ip administered simultaneously with carrageenan measured after 3.5 hrs relative to control. In kind it is functional. To be noted: Fisher 344, ip. The method, boiled down:
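Fischer-344 rats of both sexes (pregnant females excluded), 6–15 per group. Oedema induced in right hind paw by intradermal 0.1 ml 2% carrageenan in water. Compounds suspended in water with a few drops Tween 80, given ip at carrageenan injection. Rats killed at 3.5 h. Injected minus uninjected paw weight compared with water-treated controls as % inhibition. Mean of two experiments.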
(The carrageenan paw model is a standard test of acute inflammation.)

The test system of test [6] is Glycine max. Nature of the test: Inhibition of soybean lipoxygenase assessed as conversion of sodium linoleate to 13-hydroperoxylinoleate at 50 uM. The method, boiled down:
as §2

The subject of test [7] is Glycine max. Put plainly: Inhibition of soybean lipoxygenase assessed as conversion of sodium linoleate to 13-hydroperoxylinoleate at 10 uM. The method, boiled down: as §2

For orientation: inhibition means the change of the read-out against control, counted positive when it falls. `COc1cc(OC)c(OC)cc1/C=C/C(=O)n1ccc(/C(C)=C/C(=O)OC(C)(C)C)c1`: the inhibition in test [1] is 46%; with Glycine max [3], 39%. For the same compound, in test [2], the Activity turned out to be 8%.
In the case of `COc1cc(NC(=O)c2cn(C(=O)CCC(=O)O)c3ccccc23)cc(OC)c1OC`, the figures for the inhibition (in test [1]; in the test with Glycine max [3]) were 34% and 10%, respectively. Moreover, in test [2], the Activity is 12.5%.
Take `CC(C)(C)OC(=O)/C=C1/c2ccccc2-c2c(NC(=O)/C=C/c3ccc4c(c3)OCO4)cccc21`: the inhibition in test [1] came to 49%; in the test with Glycine max [3] it was 43%. The result in test [2] was inactive. Moreover, the Activity in test [4] was 6%.
By IC50 is commonly meant the concentration at which inhibition is half-maximal. Consider `O=C(O)/C=C/c1ccc(O)c(O)c1` [CAFFEIC ACID], for which the inhibition in test [1] was 17.5%. Further, in test [5], the IC50 came out at 600 µM. In test [2], the Activity stood at 5.5%.
For `CC(C)(C)OC(=O)/C=C/c1cn(C(=O)/C=C/c2ccc3c(c2)OCO3)c2ccccc12` the same measures were 95%, 82.5 µM and 13%.
In the case of `COc1cc(NC(=O)c2cn(C(=O)/C=C\C(=O)O)c3ccccc23)cc(OC)c1OC`, the inhibition in test [1] worked out at 8%; in the test on Glycine max [3], 42%. Besides, the Activity in test [2] was found to be 2%.
As to `O=C(O)/C=C/C(=O)n1cc(C(=O)Nc2cccc([N+](=O)[O-])c2)c2ccccc21`, the inhibition in test [1] came to 94%; with Glycine max [3], 26%. The result in test [2] was inactive.
By inhibition in vivo is commonly meant the drop in the measured response relative to a control, in per cent. Turning to `COc1ccc(NC(=O)c2cn(C(=O)/C=C/C(=O)O)c3ccccc23)c(OC)c1`, in test [1], the inhibition came out at 77%. Besides, the inhibition in vivo at 10 µmol/kg with Rattus norvegicus turned out to be 46%. The IC50 in test [5] was 35 µM. Further, the Activity in test [2] turned out to be 10%.
Regarding `COc1cc(OC)c(OC)cc1/C=C/C(=O)n1cc(/C=C/C(=O)OC(C)(C)C)c2ccccc21`, the inhibition worked out at 80% in test [1], 85% in the test with Glycine max [6], 85% with Glycine max [3] and 0% with Glycine max [7]. The Activity in test [2] worked out at 8.3%.
In the case of `COc1ccc(NC(=O)c2cn(C(=O)/C=C/C(=O)OC(C)(C)C)c3ccccc23)c(OC)c1`, in test [1], the inhibition came to 68%. The inhibition in vivo at 10 µmol/kg in the test on Rattus norvegicus came out at 58.6%. Besides, in test [5], the IC50 was found to be 100 µM. For the same compound, the Activity in test [2] amounted to 5%.
In the case of `COc1ccc(NC(=O)c2cn(C(=O)/C=C/c3cc(OC)c(OC)cc3OC)c3ccccc23)c(OC)c1`, the inhibition in test [1] turned out to be 42%; in the test on Glycine max [3], 69%. Also, in test [2], the Activity is 5%.
For `O=C(O)/C=C/c1cn(C(=O)/C=C/c2ccc3c(c2)OCO3)c2ccccc12`, the inhibition in test [1] turned out to be 22%. Moreover, the inhibition in vivo at 10 µmol/kg with Rattus norvegicus turned out to be 34%. The half-maximal inhibitory concentration (IC50) in test [5] came out at 65 µM. Also, in test [2], the Activity came out at 21%.
For `CC(Cc1ccc(O)c(O)c1)C(C)Cc1ccc(O)c(O)c1` (stereo not given), the figures for the Activity in test [2] and in test [4] were 81% and 83%, respectively.
On to `O=C(O)/C=C/C(=O)n1cc(C(=O)Nc2ccccc2)c2ccccc21`, for which the inhibition in test [1] was determined as 85%. Besides, in test [5], the IC50 came out at 52.4 µM. The Activity in test [2] came out at 1%.
In the case of `COc1ccc2c(c1)c(CC(=O)O)c(C)n2C(=O)c1ccc(Cl)cc1` [INDOMETHACIN], the inhibition in vivo at 10 µmol/kg in the test with Rattus norvegicus is 47%.
As to `COc1cc(OC)c(C2CC(=O)n3c2c(/C=C/C(=O)O)c2ccccc23)cc1OC` (stereo not given), the inhibition in test [1] was determined as 57%. In the test with Rattus norvegicus, the inhibition in vivo at 10 µmol/kg was determined as 9%. For the same compound, in test [5], the half-maximal inhibitory concentration (IC50) turned out to be 45.2 µM. In addition, the Activity in test [2] was determined as 12%.
Turning to `Cc1c(C)c2c(c(C)c1O)CCC(C)(C(=O)O)O2` (stereo not given), the inhibition in test [1] was 63%.
On to `COc1cc(C)c(/C=C/C(C)=C/C=C/C(C)=C/C(=O)O)c(C)c1C` [ACITRETIN], for which the inhibition in test [1] stood at 85%; in the test on Glycine max [3], 1%. Also, the inhibition in vivo at 10 µmol/kg in the test with Rattus norvegicus came to 63%. Further, the outcome in test [2] was inactive.
As for `COc1cc(NC(=O)c2cn(C(=O)/C=C/C(=O)O)c3ccccc23)cc(OC)c1OC`, the inhibition worked out at 64% in test [1] and 57% in the test with Glycine max [3]. Besides, the Activity in test [2] came out at 26%.
